Data reported in ChEMBL document CHEMBL1123146, “Design, synthesis, and evaluation of omega-iodovinyl- and omega-iodoalkyl-substituted methyl-branched long-chain fatty acids” (J Med Chem, 1985).

How the values were obtained:
[1] = system: Rattus norvegicus; test: Distribution of radioactivity was measured in blood tissue of unfasted Fischer 344 rats administered intravenously after 15 minutes (radiolabeled with [125I]-; format: ADME, organism-based; conditions: in vivo, iv, 0.25 h
Outline: (§1)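 Female Fischer 344 rats, 10–12 weeks old (170–200 g), with food and water ad libitum, five per time point. The radioiodinated fatty acid was dissolved in ethanol, added to 6% BSA at ~40 °C (final 10% ethanol), filtered, and injected into a lateral tail vein (0.5 mL) under ether anesthesia. Blood was taken by cardiac puncture; organs were rinsed, blotted, weighed and gamma-counted against injectate standards. Output is % injected dose/g.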

[2] = system: Rattus norvegicus; test: Mean heart/blood tissue of unfasted Fischer 344 rats administered intravenous after 15 minutes (radiolabeled with [125I]-; format: ADME, organism-based; conditions: in vivo, 0.25 h
Outline: (§2)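 Female Fischer 344 rats (10-12 weeks, 170-200 g), fed ad libitum before and during the experiment, five per time point. The radioiodinated fatty acid was dissolved in 0.5 mL absolute ethanol, added dropwise to stirred 6% BSA at ~40 °C (final ethanol 10%), filtered at 0.22 µm, and injected in 0.5 mL into a lateral tail vein under ether anesthesia.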

[3] = system: Rattus norvegicus; test: Distribution of radioactivity was measured in thyroid tissue of unfasted Fischer 344 rats administered intravenously after 15 minutes (radiolabeled with [125I]-; format: ADME, organism-based, Thyroid gland; conditions: in vivo, iv, 0.25 h; outline: as §1
[4] = system: Rattus norvegicus; test: Distribution of radioactivity was measured in thyroid tissue of unfasted Fischer 344 rats administered intravenously after 5 minutes (radiolabeled with [125I]-; format: ADME, organism-based, Thyroid gland; conditions: in vivo, iv; outline: as §1
[5] = system: Rattus norvegicus; test: Distribution of radioactivity was measured in kidney tissue of unfasted Fischer 344 rats administered intravenously after 15 minutes (radiolabeled with [125I]-; format: ADME, organism-based; conditions: in vivo, iv, 0.25 h; outline: as §1
[6] = system: Rattus norvegicus; test: Distribution of radioactivity was measured in kidney tissue of unfasted Fischer 344 rats administered intravenously after 5 minutes (radiolabeled with [125I]-; format: ADME, organism-based; conditions: in vivo, iv; outline: as §1
[7] = system: Rattus norvegicus; test: Distribution of radioactivity was measured in liver tissue of unfasted Fischer 344 rats administered intravenously after 15 minutes (radiolabeled with [125I]-; format: ADME, organism-based; conditions: in vivo, iv, 0.25 h; outline: as §1
[8] = system: Rattus norvegicus; test: Distribution of radioactivity was measured in liver tissue of unfasted Fischer 344 rats administered intravenously after 30 minutes (radiolabeled with [125I]-; format: ADME, organism-based; conditions: in vivo, iv, 0.5 h; outline: as §1
[9] = system: Rattus norvegicus; test: Distribution of radioactivity was measured in kidney tissue of unfasted Fischer 344 rats administered intravenously after 30 minutes (radiolabeled with [125I]-; format: ADME, organism-based; conditions: in vivo, iv, 0.5 h; outline: as §1
[10] = system: Rattus norvegicus; test: Distribution of radioactivity was measured in lung tissue of unfasted Fischer 344 rats administered intravenously after 2 minutes (radiolabeled with [125I]-; format: ADME, organism-based; conditions: in vivo, iv; outline: as §1
[11] = system: Rattus norvegicus; test: Distribution of radioactivity was measured in heart tissue of unfasted Fischer 344 rats administered intravenously after 15 minutes (radiolabeled with [125I]-; format: ADME, organism-based; conditions: in vivo, iv, 0.25 h; outline: as §1
[12] = system: Rattus norvegicus; test: Distribution of radioactivity was measured in heart tissue of unfasted Fischer 344 rats administered intravenously after 60 minutes (radiolabeled with [125I]-; format: ADME, organism-based; conditions: in vivo, iv, 1 h; outline: as §1
[13] = system: Rattus norvegicus; test: Distribution of radioactivity was measured in heart tissue of unfasted Fischer 344 rats administered intravenously after 2 minutes (radiolabeled with [125I]-; format: ADME, organism-based; conditions: in vivo, iv; outline: as §1
[14] = system: Rattus norvegicus; test: Distribution of radioactivity was measured in thyroid tissue of unfasted Fischer 344 rats administered intravenously after 2 minutes (radiolabeled with [125I]-; format: ADME, organism-based, Thyroid gland; conditions: in vivo, iv; outline: as §1
[15] = system: Rattus norvegicus; test: Distribution of radioactivity was measured in blood tissue of unfasted Fischer 344 rats administered intravenously after 5 minutes (radiolabeled with [125I]-; format: ADME, organism-based; conditions: in vivo, iv; outline: as §1
[16] = system: Rattus norvegicus; test: Mean heart/blood tissue of unfasted Fischer 344 rats administered intravenous after 30 minutes (radiolabeled with [125I]-; format: ADME, organism-based; conditions: in vivo, 0.5 h; outline: as §2
[17] = system: Rattus norvegicus; test: Distribution of radioactivity was measured in heart tissue of unfasted Fischer 344 rats administered intravenously after 5 minutes (radiolabeled with [125I]-; format: ADME, organism-based; conditions: in vivo, iv; outline: as §1
[18] = species on record: Rattus norvegicus; test: Specific activity was determined with radioiodinated iodine-123; format: functional
[19] = system: Rattus norvegicus; test: Distribution of radioactivity was measured in thyroid tissue of unfasted Fischer 344 rats administered intravenously after 30 minutes (radiolabeled with [125I]-; format: ADME, organism-based, Thyroid gland; conditions: in vivo, iv, 0.5 h; outline: as §1
[20] = system: Rattus norvegicus; test: Distribution of radioactivity was measured in kidney tissue of unfasted Fischer 344 rats administered intravenously after 2 minutes (radiolabeled with [125I]-; format: ADME, organism-based; conditions: in vivo, iv; outline: as §1
[21] = system: Rattus norvegicus; test: Distribution of radioactivity was measured in blood tissue of unfasted Fischer 344 rats administered intravenously after 30 minutes (radiolabeled with [125I]-; format: ADME, organism-based; conditions: in vivo, iv, 0.5 h; outline: as §1
[22] = system: Rattus norvegicus; test: Distribution of radioactivity was measured in liver tissue of unfasted Fischer 344 rats administered intravenously after 2 minutes (radiolabeled with [125I]-; format: ADME, organism-based; conditions: in vivo, iv; outline: as §1
[23] = system: Rattus norvegicus; test: Distribution of radioactivity was measured in blood tissue of unfasted Fischer 344 rats administered intravenously after 2 minutes (radiolabeled with [125I]-; format: ADME, organism-based; conditions: in vivo, iv; outline: as §1
[24] = system: Rattus norvegicus; test: Mean heart/blood tissue of unfasted Fischer 344 rats administered intravenous after 2 minutes (radiolabeled with [125I]-; format: ADME, organism-based; conditions: in vivo; outline: as §2
[25] = system: Rattus norvegicus; test: Distribution of radioactivity was measured in lung tissue of unfasted Fischer 344 rats administered intravenously after 30 minutes (radiolabeled with [125I]-; format: ADME, organism-based; conditions: in vivo, iv, 0.5 h; outline: as §1
[26] = system: Rattus norvegicus; test: Distribution of radioactivity was measured in kidney tissue of unfasted Fischer 344 rats administered intravenously after 60 minutes (radiolabeled with [125I]-; format: ADME, organism-based; conditions: in vivo, iv, 1 h; outline: as §1
[27] = system: Rattus norvegicus; test: Distribution of radioactivity was measured in blood tissue of unfasted Fischer 344 rats administered intravenously after 60 minutes (radiolabeled with [125I]-; format: ADME, organism-based; conditions: in vivo, iv, 1 h; outline: as §1
[28] = system: Rattus norvegicus; test: Distribution of radioactivity was measured in liver tissue of unfasted Fischer 344 rats administered intravenously after 60 minutes (radiolabeled with [125I]-; format: ADME, organism-based; conditions: in vivo, iv, 1 h; outline: as §1
[29] = system: Rattus norvegicus; test: Distribution of radioactivity was measured in lung tissue of unfasted Fischer 344 rats administered intravenously after 5 minutes (radiolabeled with [125I]-; format: ADME, organism-based; conditions: in vivo, iv; outline: as §1
[30] = system: Rattus norvegicus; test: Mean heart/blood tissue of unfasted Fischer 344 rats administered intravenous after 5 minutes (radiolabeled with [125I]-; format: ADME, organism-based; conditions: in vivo; outline: as §2
[31] = system: Rattus norvegicus; test: Distribution of radioactivity was measured in lung tissue of unfasted Fischer 344 rats administered intravenously after 15 minutes (radiolabeled with [125I]-; format: ADME, organism-based; conditions: in vivo, iv, 0.25 h; outline: as §1
[32] = species on record: Rattus norvegicus; test: Specific activity was determined with radioiodinated iodine-125; format: functional
[33] = system: Rattus norvegicus; test: Mean heart/blood tissue of unfasted Fischer 344 rats administered intravenous after 60 minutes (radiolabeled with [125I]-; format: ADME, organism-based; conditions: other tissue, 1 h; outline: as §2
[34] = system: Rattus norvegicus; test: Distribution of radioactivity was measured in liver tissue of unfasted Fischer 344 rats administered intravenously after 5 minutes (radiolabeled with [125I]-; format: ADME, organism-based; conditions: in vivo, iv; outline: as §1
[35] = system: Rattus norvegicus; test: Distribution of radioactivity was measured in lung tissue of unfasted Fischer 344 rats administered intravenously after 60 minutes (radiolabeled with [125I]-; format: ADME, organism-based; conditions: in vivo, iv, 1 h; outline: as §1
[36] = system: Rattus norvegicus; test: Distribution of radioactivity was measured in thyroid tissue of unfasted Fischer 344 rats administered intravenously after 60 minutes (radiolabeled with [125I]-; format: ADME, organism-based, Thyroid gland; conditions: in vivo, iv, 1 h; outline: as §2
[37] = system: Rattus norvegicus; test: Distribution of radioactivity was measured in heart tissue of unfasted Fischer 344 rats administered intravenously after 30 minutes (radiolabeled with [125I]-; format: ADME, organism-based; conditions: in vivo, iv, 0.5 h; outline: as §1

| Distribution [1] [%] | Distribution [2] [%] | Distribution [3] [%] | Distribution [4] [%] | Distribution [5] [%] | Distribution [6] [%] | Distribution [7] [%] | Distribution [8] [%] | Distribution [9] [%] | Distribution [10] [%] | Distribution [11] [%] | Distribution [12] [%] | Distribution [13] [%] | Distribution [14] [%] | Distribution [15] [%] | Distribution [16] [%] | Distribution [17] [%] | Distribution [19] [%] | Distribution [20] [%] | Compound | Specific activity [18] | also measured |
| --- | --- | --- | --- | --- | --- | --- | --- | --- | --- | --- | --- | --- | --- | --- | --- | --- | --- | --- | --- | --- | --- |
| 0.35 | 8.6 | 15.7 | 8.73 | 0.73 | 0.82 | 5.88 | 5.72 | 0.76 | 1.16 | 3 | 3.4 | 4.44 | 7.91 | 0.3 | 7.4 | 3.72 | 21.9 | 0.85 | O=C(O)CCCCCCCCCCCCCCCC/C=C/I | 2.21 Ci mM-1 | Distribution [21]: 0.51%; Distribution [22]: 6.91%; Distribution [23]: 0.45%; Distribution [24]: 9.9%; Distribution [25]: 1%; Distribution [26]: 0.67%; Distribution [27]: 0.31%; Distribution [28]: 3.79%; Distribution [29]: 0.97%; Distribution [30]: 12.4%; Distribution [31]: 0.92%; Specific activity [32]: 1.77 Ci mM-1; Distribution [33]: 10.9%; Distribution [34]: 6.45%; Distribution [35]: 0.86%; Distribution [36]: 43.5%; Distribution [37]: 3.79% |
| 0.41 | 7.4 | 16.9 | 9.49 | 0.66 | 0.92 | 8.44 | 5.97 | 0.71 | 1.42 | 3.47 | 3.08 | 3.93 | 7.21 | 0.67 | 6.9 | 3.74 | 29.4 | 0.95 | CC(CCCCCCCCCCCCCC/C=C/I)CC(=O)O (centres undefined) | 4.98 Ci mM-1 | Distribution [21]: 0.59%; Distribution [22]: 8.32%; Distribution [23]: 1.05%; Distribution [24]: 3.7%; Distribution [25]: 0.89%; Distribution [26]: 0.67%; Distribution [27]: 0.37%; Distribution [28]: 4.73%; Distribution [29]: 1.18%; Distribution [30]: 5.6%; Distribution [31]: 0.83%; Specific activity [32]: 7.08 Ci mM-1; Distribution [33]: 8.3%; Distribution [34]: 7.81%; Distribution [35]: 0.73%; Distribution [36]: 65.4%; Distribution [37]: 4.12% |
